How the values were obtained:
[1] = target: T1, Amine oxidase [flavin-containing] A (Rattus norvegicus, UniProt P21396); test: (§1) Inhibitory activity against Monoamine oxidase A
T1 sequence (P21396 whole entry): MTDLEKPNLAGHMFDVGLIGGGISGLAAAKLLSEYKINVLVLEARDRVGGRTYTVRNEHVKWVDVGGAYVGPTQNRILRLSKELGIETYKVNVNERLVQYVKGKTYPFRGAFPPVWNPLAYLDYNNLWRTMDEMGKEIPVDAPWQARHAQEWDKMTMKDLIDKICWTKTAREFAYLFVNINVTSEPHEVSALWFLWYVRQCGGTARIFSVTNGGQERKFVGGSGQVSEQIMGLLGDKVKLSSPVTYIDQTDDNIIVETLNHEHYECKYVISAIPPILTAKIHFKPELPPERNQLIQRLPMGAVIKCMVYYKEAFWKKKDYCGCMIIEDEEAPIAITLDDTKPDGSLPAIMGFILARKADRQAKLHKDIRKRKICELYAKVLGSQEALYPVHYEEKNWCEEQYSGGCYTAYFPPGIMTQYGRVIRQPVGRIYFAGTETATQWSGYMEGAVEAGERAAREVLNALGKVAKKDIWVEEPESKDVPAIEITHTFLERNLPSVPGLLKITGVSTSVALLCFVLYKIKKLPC
Procedure, shortened: (§2)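 Rat liver mitochondrial fraction (male Sprague-Dawley, 200-250 g), homogenised in 50 mM potassium phosphate pH 7.2. Kynuramine 40 µM as substrate with MAO-B activity blocked beforehand by L-deprenyl, product read at 324 nm. Ki for reversible complex formation obtained by direct analysis of spectrophotometric reaction progress curves over varying inhibitor concentrations.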

[2] = target: T2, Amine oxidase [flavin-containing] B (Rattus norvegicus, UniProt P19643); test: (§3) Inhibitory activity against Monoamine oxidase B
T2 sequence (P19643 whole entry): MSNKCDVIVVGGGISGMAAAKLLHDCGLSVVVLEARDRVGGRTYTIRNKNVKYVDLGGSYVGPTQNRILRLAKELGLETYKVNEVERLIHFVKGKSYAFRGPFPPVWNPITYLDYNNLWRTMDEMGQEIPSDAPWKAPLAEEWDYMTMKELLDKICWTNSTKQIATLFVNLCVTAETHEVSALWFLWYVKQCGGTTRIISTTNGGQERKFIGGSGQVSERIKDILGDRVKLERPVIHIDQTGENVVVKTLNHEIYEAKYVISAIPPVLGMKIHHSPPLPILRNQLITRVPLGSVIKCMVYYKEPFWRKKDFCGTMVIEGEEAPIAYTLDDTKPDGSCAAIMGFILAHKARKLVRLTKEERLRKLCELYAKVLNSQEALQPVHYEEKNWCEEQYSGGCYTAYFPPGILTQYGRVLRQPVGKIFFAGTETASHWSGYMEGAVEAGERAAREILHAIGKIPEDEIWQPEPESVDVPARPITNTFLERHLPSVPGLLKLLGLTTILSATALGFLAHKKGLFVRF
Procedure, shortened: (§4)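 Enzyme is a mitochondrial fraction from livers of male Sprague-Dawley rats (200-250 g), homogenised in 50 mM potassium phosphate pH 7.2. Activity followed at 37 °C with 333 µM benzylamine, product appearance read at 250 nm. Ki for reversible complex formation came from direct fitting of progress curves recorded at varying inhibitor concentrations.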

[3] = target: T1, Amine oxidase [flavin-containing] A; test: as §1; procedure, shortened: as §2; remark: listed apart in the source
[4] = target: T2, Amine oxidase [flavin-containing] B; test: as §3; procedure, shortened: as §4; remark: listed apart in the source

Ki [1] | Ki [2] | Ki [3] | Ki [4] | Structure (SMILES)
245 µM | 362 µM | 244 µM |  | c1ccc(CNCc2cn(Cc3ccccc3)c3ccccc23)cc1
132 µM | 438 µM | 133 µM |  | CC(C)NCc1cn(Cc2ccccc2)c2ccccc12
166 µM | 338 µM | 167 µM |  | CNCc1cn(Cc2ccccc2)c2ccccc12
0.00398 µM | 0.82 µM | 0.004 µM |  | C#CCN(C)Cc1cc2cc(O)ccc2n1C
10 µM | 60 µM | 10 µM |  | C#CCN(Cc1ccccc1)Cc1cc2ccccc2n1C
87.1 µM | 159 µM | 87 µM |  | c1ccc(CNCc2cc3ccccc3[nH]2)cc1
0.00141 µM | 0.37 µM | 0.0014 µM |  | CC#CCN(C)Cc1cc2cc(OC)ccc2n1C
 | 50 µM | > 1000 µM |  | CC#CCN(Cc1ccccc1)Cc1cc2ccccc2n1C
3.98 µM | 8.9 µM | 4 µM |  | C#CCNCc1cc2cc(O)ccc2n1C
0.000813 µM | 0.004 µM | 0.0008 µM |  | C#CCNCc1cc2cc(OC)ccc2n1C
0.00151 µM | 0.03 µM | 0.0015 µM | 0.0575 µM | C#CCN(C)Cc1cc2cc(OC)ccc2n1C
0.00575 µM | 8.8 µM | 0.0057 µM |  | CC#CCN(C)Cc1cc2cc(O)ccc2n1C
158 µM | 476 µM | 160 µM |  | C#CCN(C)Cc1cn(Cc2ccccc2)c2ccccc12
33.9 µM | 48 µM | 34 µM |  | Cn1c(CNCc2ccccc2)cc2ccccc21
 | 260 µM | > 1000 µM |  | C#CCN(Cc1ccccc1)Cc1cn(Cc2ccccc2)c2ccccc12
0.24 µM | 3.83 µM | 0.24 µM |  | C#CCNCc1cc2ccccc2n1C
0.00427 µM | 0.03 µM | 0.0043 µM |  | CC#CCN(C)Cc1cc2ccccc2n1C
263 µM | 429 µM | 262 µM |  | CCNCc1cn(Cc2ccccc2)c2ccccc12
0.000302 µM | 0.003 µM | 0.0003 µM |  | C#CCN(C)Cc1cc2ccccc2n1C

Structure (SMILES) | Ki [1] | Ki [2] | Ki [3] | Ki [4]
C#CCNCc1cc2cc(OCc3ccccc3)ccc2[nH]1 |  | 0.00075 µM | 0.79 µM | 
CC#CCNCc1cc2cc(OCc3ccccc3)ccc2[nH]1 | 15.1 µM | 0.015 µM |  | 

Source: ChEMBL document CHEMBL1132924, “Molecular determinants of MAO selectivity in a series of indolylmethylamine derivatives: biological activities, 3D-QSAR/CoMFA analysis, and computational simulation of ligand recognition” (J Med Chem, 2000)
